How the values were obtained:
[1] = Inhibition of ATP-stimulated [Ca2+] influx into macrophages loaded with fluorescent indicator fura-2-acetoxymethyl at 50 nM concentration of compound; assay type: functional; settings: Homo sapiens
How it was run: (§1)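 Washed human macrophage cells (10⁶/mL) in HEPES-buffered saline were loaded with fura-2 acetoxymethyl ester for 20 min at 37 °C in the dark, in a stirred cuvette. Cells were preincubated with compound at the stated single concentration for 5 min at 37 °C before ATP stimulation. Ca²⁺ influx was read as the 340:380 nm excitation ratio at 500 nm emission, as percent inhibition. Three repeats.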

[2] = Inhibition of ATP-stimulated [Ca2+] influx into macrophages loaded with fluorescent indicator fura-2-acetoxymethyl at 1000 nM concentration of compound; assay type: functional; settings: Homo sapiens
[3] = Inhibition of ATP-stimulated [Ca2+] influx into macrophages loaded with fluorescent indicator fura-2-acetoxymethyl at 500 nM concentration of compound; assay type: functional; settings: Homo sapiens; how it was run: as §1
[4] = target: T1, P2X purinoceptor 7 (Homo sapiens, UniProt Q99572); assay: Inhibitory concentration was evaluated against P2X purinoceptor 7
T1 sequence (Q99572 whole entry): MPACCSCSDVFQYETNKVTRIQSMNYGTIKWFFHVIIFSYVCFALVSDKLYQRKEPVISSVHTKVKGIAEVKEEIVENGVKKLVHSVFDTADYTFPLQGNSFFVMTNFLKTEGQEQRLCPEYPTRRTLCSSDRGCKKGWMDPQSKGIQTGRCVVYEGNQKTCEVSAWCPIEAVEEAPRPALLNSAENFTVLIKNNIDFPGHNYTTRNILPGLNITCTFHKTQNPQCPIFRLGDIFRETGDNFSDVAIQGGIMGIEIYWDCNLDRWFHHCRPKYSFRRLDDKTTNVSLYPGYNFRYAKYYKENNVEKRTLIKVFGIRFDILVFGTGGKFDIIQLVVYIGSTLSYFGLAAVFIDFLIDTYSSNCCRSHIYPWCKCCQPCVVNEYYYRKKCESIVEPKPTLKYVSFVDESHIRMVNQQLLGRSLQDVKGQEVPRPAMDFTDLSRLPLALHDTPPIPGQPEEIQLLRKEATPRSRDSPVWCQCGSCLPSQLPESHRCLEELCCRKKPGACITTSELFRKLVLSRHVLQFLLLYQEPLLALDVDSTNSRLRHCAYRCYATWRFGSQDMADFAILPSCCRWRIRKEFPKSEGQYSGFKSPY
How it was run: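 Human macrophage cells (10⁶/mL, washed, in HEPES-buffered saline) were fura-2-AM loaded for 20 min at 37 °C in the dark. Compounds (25–500 nM) were preincubated 5 min at 37 °C before ATP-stimulated Ca²⁺ influx was measured fluorimetrically (340:380 nm excitation ratio, 500 nm emission). IC50 is the mean from dose-response curves of at least three experiments.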

Row | Compound | inhibition at 0.05 µM [1] | inhibition at 1 µM [2] | inhibition at 0.5 µM [3] | IC50 [4]
1 | O=C([C@@H]1Cc2ccc(OS(=O)(=O)c3cccc4cnccc34)cc2CN1S(=O)(=O)c1cccc2cnccc12)N1CCN(c2ccccc2)CC1 | 1.66% | 25.8% | 34.5% | –
2 | O=C([C@@H]1Cc2ccc(OS(=O)(=O)c3cccc4cccnc34)cc2CN1S(=O)(=O)c1cccc2cccnc12)N1CCN(c2ccccc2)CC1 | 6.9% | 0% | 3.4% | –
3 | O=C([C@@H]1Cc2ccc(OS(=O)(=O)c3cccc4ncccc34)cc2CN1S(=O)(=O)c1cccc2ncccc12)N1CCN(c2ccccc2)CC1 | 59% | 66% | 72.4% | –
4 | O=C([C@@H]1Cc2ccc(OS(=O)(=O)c3cccc4ccccc34)cc2CN1S(=O)(=O)c1cccc2ccccc12)N1CCN(c2ccccc2)CC1 | 0% | 0% | 0% | –
5 | CN([C@@H](Cc1ccc(OS(=O)(=O)c2cccc3cnccc23)cc1)C(=O)N1CCN(c2ccccc2)CC1)S(=O)(=O)c1cccc2cnccc12 | 94.4% | 100% | 100% | 13.4 nM

— ChEMBL document CHEMBL1133321, “Synthesis of conformationally constrained analogues of KN62, a potent antagonist of the P2X7-receptor” (Bioorg Med Chem Lett, 2000)
